Experimental data: publication PMC2695546 (Psychopharmacology, 2009)
Structures can show the parent of a compound that is named as a salt. Where two headings read alike, the source gives them in different places.

Columns and labels:
[1] = system: capsaicin-sensitized mice; experiment: Capsaicin-induced mechanical hypersensitivity; format: in vivo, mouse
[2] = system: mice; experiment: Rotarod test; format: in vivo, mouse; settings: for Effect on rotarod latency: 45 min after s.c., mg/kg: HP 0.06, HP-Met-I 64, HP-Met-II 0.25, (−)-sulpiride 100, HP-Met-III 128, PRE-084 64; for Effect of PRE-084 on the drug's effect in the rotarod test: PRE-084 64 mg/kg s.c., HP 0.125 mg/kg, HP-Met-II 1 mg/kg s.c.
Method in brief: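 Female CD-1 mice (25–30 g), housed at 21 ± 1°C on a 12-h light/dark cycle. Motor coordination was tested on an accelerating rotarod. Latency to fall was recorded before injection (time 0) and 45 min after s.c. dosing. PRE-084 was injected s.c. immediately before the other drug, at a separate site. Controls received an equal volume of vehicle.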

[3] = biological target: σ1 receptor (Mus musculus, UniProt O55242); experiment: [3H]; format: binding
[4] = naloxone 1 mg/kg s.c., morphine 0.25, HP 0.06, HP-Met-II 0.25, HP-Met-I 64 mg/kg s.c.
[5] = from dose–response curves, s.c., capsaicin 1 µg i.pl., 0.5 g force
[6] = read-out: IC50 (concentration of unlabeled drug that inhibited the specific binding of [3H](+)-pentazocine by 50%), mouse brain membranes P2 fraction, 5 nM [3H](+)-pentazocine, 240 min, 30°C, pH 8

Compound: COc1cc(CNC(=O)CCCC/C=C/C(C)C)ccc1O [capsaicin]
- Decrease in the EF50 value for inducing paw withdrawal in comparison to control mice ([1]; capsaicin 1 µg i.pl. vs DMSO-treated): 9.4 fold
- EF50 (force producing half the maximal reduction in paw withdrawal latency time) ([1]; capsaicin 1 µg i.pl., 15 min before stimulation, forces 0.05–8 g): 0.30 ± 0.02 g

Compound: Cl.O=C(OCCN1CCOCC1)C1(c2ccccc2)CCCCC1 [PRE-084]
- Effect on rotarod latency [2]: devoid of any effect

Compound: NCC1(CC(=O)O)CCCCC1 [gabapentin]
- IC50 [3]: > 10000 nM

Compound: CN1CC[C@]23c4c5ccc(O)c4O[C@H]2[C@@H](O)C=C[C@H]3[C@H]1C5 [morphine, morphine hydrochloride]
- Effect of naloxone on the antiallodynic effect of the drug [1, 4]: reversed

Compound: CS(=O)(=O)c1ccc(C2=C(c3ccccc3)C(=O)OC2)cc1 [rofecoxib]
- IC50 [3]: > 10000 nM

Compound: OC1(c2ccc(Cl)cc2)CCNCC1 [Haloperidol metabolite I, 4-(4-chlorophenyl)-4-hydroxypiperidine]
- IC50 [3]: 254 ± 18.4 nM
- Effect on rotarod latency [2]: no effect
- Emax (maximum antiallodynic effect) [1, 5]: 62.27 ± 6.99%
- Effect of PRE-084 on the antiallodynic effect of the drug ([1]; mouse, in vivo): completely and dose-dependently prevented
- Effect of naloxone on the antiallodynic effect of the drug ([1]; mouse, in vivo): did not significantly modify

Compound: Cl.O=C(OCCN1CCOCC1)C1(c2ccccc2)CCCCC1 [PRE-084, 2-(4-morpholinethyl)1-phenylcyclohexanecarboxylate) hydrochloride]
- IC50 [3, 6]: 171 ± 18.4 nM

Compound: Clc1cccc(Cl)c1N=C1NCCN1 [clonidine]
- IC50 [3]: > 10000 nM

Compound: CCN1CCC[C@H]1CNC(=O)c1cc(S(N)(=O)=O)ccc1OC [(−)-Sulpiride, (−)-sulpiride]
- IC50 [3]: > 10000 nM
- Effect on rotarod latency [2]: devoid of any effect
- ED50 (dose producing half of the maximal antiallodynic effect) ([1]; mouse, in vivo): Inactive^a

Compound: OC(CCCN1CCC(O)(c2ccc(Cl)cc2)CC1)c1ccc(F)cc1 (stereo not drawn) [Haloperidol metabolite II, 4-(4-chlorophenyl)-α-(4-fluorophenyl)-4-hydroxy-1-piperidinebutanol]
- IC50 [3]: 12.8 ± 0.69 nM
- Effect on rotarod latency [2]: no effect
- Effect of PRE-084 on the drug's effect in the rotarod test [2]: not prevented
- Emax (maximum antiallodynic effect) [1, 5]: 100%
- Effect of naloxone on the antiallodynic effect of the drug [1, 4]: did not significantly modify
- Antiallodynic effect at higher doses ([1]; s.c., HP 0.125 mg/kg, HP-Met-II 1 mg/kg): 100%

Compound: O=C(CCCN1CCC(O)(c2ccc(Cl)cc2)CC1)c1ccc(F)cc1 [Haloperidol, haloperidol]
- Effect on rotarod latency [2]: no effect
- Effect of PRE-084 on the drug's effect in the rotarod test [2]: not prevented
- Antiallodynic effect at higher doses ([1]; mouse, in vivo): 100%
- Effect of PRE-084 on the antiallodynic effect of the drug ([1]; mouse, in vivo): dose-dependent reversion
- Effect of naloxone on the antiallodynic effect of the drug ([1]; mouse, in vivo): did not significantly modify
- Emax (maximum antiallodynic effect) ([1]; mouse, in vivo, sc): 100%

Compound: O=C(O)CCC(=O)c1ccc(F)cc1 [Haloperidol metabolite III, p-fluorobenzoylpropionic acid]
- IC50 [3, 6]: > 10000 nM
- Effect on rotarod latency [2]: devoid of any effect

Compound: CN1CCN(CCc2ccc(Cl)c(Cl)c2)CC1.Cl.Cl [BD-1063, 1-[2-(3,4-dichlorophenyl)ethyl]-4-methylpiperazine dihydrochloride]
- Effect of PRE-084 on the antiallodynic effect of the drug ([1]; mouse, in vivo): completely antagonized
